Test results published in ChEMBL document CHEMBL1154251, “Yeast glycogen synthase kinase-3beta pathway inhibitors from an organic extract of Streptomyces sp” (J Nat Prod, 2009).
Activity calls are given as the source filed them. The rule behind the calls is not given here.

How the values were obtained:
[1] = target: Glycogen synthase kinase-3 beta (Homo sapiens) (UniProt P49841); assay: Inhibition of GSK3-beta expressed in H10075 yeast assessed as growth inhibition at 2.5 ug/disk after 72 hrs at 37 degreeC by disc diffusion method
Chain of Glycogen synthase kinase-3 beta (Homo sapiens) (P49841 whole entry, looked up, the tested form may be a part): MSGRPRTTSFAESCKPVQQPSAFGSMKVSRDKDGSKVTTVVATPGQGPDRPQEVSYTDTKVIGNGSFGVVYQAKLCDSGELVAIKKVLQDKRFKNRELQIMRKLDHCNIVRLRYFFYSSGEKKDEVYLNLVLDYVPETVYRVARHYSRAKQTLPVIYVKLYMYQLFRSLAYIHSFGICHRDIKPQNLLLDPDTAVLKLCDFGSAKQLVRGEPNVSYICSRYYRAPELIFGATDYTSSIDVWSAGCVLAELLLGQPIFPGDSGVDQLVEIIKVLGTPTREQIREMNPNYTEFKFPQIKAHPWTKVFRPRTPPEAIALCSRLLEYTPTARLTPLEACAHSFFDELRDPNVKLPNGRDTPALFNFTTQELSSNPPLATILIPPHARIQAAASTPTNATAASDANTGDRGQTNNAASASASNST
Procedure, shortened: (§1)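 Yeast gsk-3 null strain H10075 (mck1 mds1 mrk1 yol128c disrupted) carrying cloned human GSK-3β on pKT10; grown 2 days at 37 °C in SC minus uracil, then seeded into SC minus uracil agar pH 5.6. Compounds applied on filter disks (20, 10, 5, 2.5 µg per disk); plates incubated 72 h at 25 and 37 °C; zone of inhibition diameter read; duplicate.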

[2] = target: Glycogen synthase kinase-3 beta (Homo sapiens) (UniProt P49841); assay: Inhibition of GSK3-beta expressed in H10075 yeast assessed as growth inhibition at 20 ug/disk after 72 hrs at 25 degreeC by disc diffusion method; procedure, shortened: as §1
[3] = target: Glycogen synthase kinase-3 beta (Homo sapiens) (UniProt P49841); assay: Inhibition of GSK3-beta expressed in H10075 yeast assessed as growth inhibition at 5 ug/disk after 72 hrs at 37 degreeC by disc diffusion method; procedure, shortened: as §1
[4] = target: Glycogen synthase kinase-3 beta (Homo sapiens) (UniProt P49841); assay: Inhibition of GSK3-beta expressed in H10075 yeast assessed as growth inhibition at 10 ug/disk after 72 hrs at 24 degreeC by disc diffusion method
[5] = target: Glycogen synthase kinase-3 beta (Homo sapiens) (UniProt P49841); assay: Inhibition of GSK3-beta expressed in H10075 yeast assessed as growth inhibition at 2.5 ug/disk after 72 hrs at 24 degreeC by disc diffusion method
[6] = target: Glycogen synthase kinase-3 beta (Homo sapiens) (UniProt P49841); assay: Inhibition of GSK3-beta expressed in H10075 yeast assessed as growth inhibition at 5 ug/disk after 72 hrs at 24 degreeC by disc diffusion method
[7] = target: Glycogen synthase kinase-3 beta (Homo sapiens) (UniProt P49841); assay: Inhibition of GSK3-beta expressed in H10075 yeast assessed as growth inhibition at 10 ug/disk after 72 hrs at 37 degreeC by disc diffusion method
Procedure, shortened: (§2)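 Yeast gsk-3 null strain H10075 (mck1, mds1, mrk1, yol128c disrupted) carrying pKT10-GSK-3β. Grown 2 days at 37 °C in SC minus uracil broth, then seeded into SC minus uracil agar, pH 5.6. Samples on filter disks, screened at 20 µg/disk, actives retested down to 2.5 µg/disk. Plates held 72 h at both 25 and 37 °C. Zone of inhibition read; duplicates.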

[8] = target: Glycogen synthase kinase-3 beta (Homo sapiens) (UniProt P49841); assay: Inhibition of GSK3-beta expressed in H10075 yeast assessed as growth inhibition at 20 ug/disk after 72 hrs at 37 degreeC by disc diffusion method; procedure, shortened: as §2

| SMILES | inhibition zone (IZ) [1] | inhibition zone (IZ) [2] [mm] | inhibition zone (IZ) [3] [mm] | inhibition zone (IZ) [4] | inhibition zone (IZ) [5] | inhibition zone (IZ) [6] | inhibition zone (IZ) [7] [mm] | inhibition zone (IZ) [8] [mm] |
| --- | --- | --- | --- | --- | --- | --- | --- | --- |
| C[C@H]1C[C@H](C)C(=O)[C@@H]([C@H](O)CC2CC(=O)NC(=O)C2)C1 | inactive | 22 | 15 | 16 mm | inactive | 12 mm | 25 | 33 |
| Cn1sc(=O)n(Cc2ccccc2)c1=O | inactive | 10 | 9 | 9 mm | inactive | 8 mm | 10 | 11 |
| C[C@@H]1C[C@@H]([C@H](O)CC2CC(=O)NC(=O)C2)C(=O)[C@@H](C)C1 | 42 mm | 36 | 48 | 33 mm | 25 mm | 30 mm | – | – |
| CC/C=C(\C)C(=O)CC(O)CC1CC(=O)NC(=O)C1 (stereo not given) | 28 mm | 10 | 30 | inactive | inactive | inactive | 34 | 38 |
